Data: ChEMBL document CHEMBL1134841, “Antimalarial alkoxylated and hydroxylated chalcones [corrected]: structure-activity relationship analysis” (J Med Chem, 2001)
pIC50: −log10 of the molar value.

Legend:
[1] = Ratio of average life span of compound-treated mice (100 mg/kg, ip, 3 days) to that of mice treated with chloroquine (T/C-CQ); assay type: functional
How it was run: (§1)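 Swiss albino mice (male, 4 weeks, ~25 g) inoculated ip with 10^7 P. berghei ANKA parasitized erythrocytes (day 0). Test compound 100 mg/kg/day ip in DMSO, days 1–3, three mice per compound. Control infected groups: DMSO or 4'-butoxy-2,4-dimethoxychalcone (100 mg/kg in DMSO, ip, days 1–3), or chloroquine (52 mg/kg ip in 0.5% Tween buffer pH 7.4, day 1). Survival followed; ratio of mean life spans.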

Plasmodium falciparum = assay: Inhibition of [3H]hypoxanthine incorporation in Plasmodium falciparum K1; assay type: functional, organism-based
How it was run: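 K1 (chloroquine-resistant) parasites cultured in RPMI-1640 with 5% sodium bicarbonate and 10% type O human serum. DMSO stocks were serially diluted 10-fold in medium, covering a 10^6-fold range. Infected erythrocytes at 1–2% parasitemia and 1.5% hematocrit were incubated at 37 °C in a candle jar for 24 h. [3H]hypoxanthine was then added for a further 24 h, cells harvested and scintillation counted. IC50 from nonlinear logistic fit versus untreated control.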

Mus musculus [2] = assay: Ratio of average life span of compound-treated mice (100 mg/kg, ip, 3 days) to that of mice receiving DMSO (T/C-untreated); assay type: functional; how it was run: as §1
Mus musculus [3] = assay: Ratio of average life span of compound-treated mice (100 mg/kg, ip, 3 days) to that of mice treated with 4''-butoxy-2,4-dimethoxychalcone (comp.41); assay type: functional; how it was run: as §1

Compound	pIC50 (Plasmodium falciparum; Plasmodium falciparum, 48 h)	other results
COc1ccc(C(=O)/C=C/c2ccc(Cl)cc2Cl)c(OC)c1OC	5.27	T/C-CQ [1]: 0.48; T/C untreated (Mus musculus [2]): 0.94; T/C 41 (Mus musculus [3]): 0.94
COc1ccc(/C=C/C(=O)c2ccc(OC)c(OC)c2OC)c(OC)c1	4.78	
COc1ccc(C(=O)/C=C/c2ccc(F)cc2F)c(OC)c1OC	4.73	
COc1ccc(/C=C/C(=O)c2ccc(OC)c(OC)c2OC)cc1	4.60	
COc1ccc(C(=O)/C=C/c2cnc3ccccc3c2)cc1	5.32	T/C-CQ [1]: 0.49; T/C untreated (Mus musculus [2]): 0.98; T/C 41 (Mus musculus [3]): 1.03
COc1ccc(C(=O)/C=C/c2ccc(F)cc2F)c(OC)c1	5.21	T/C-CQ [1]: 0.52; T/C untreated (Mus musculus [2]): 1.04; T/C 41 (Mus musculus [3]): 1.04
CN(C)c1ccc(/C=C/C(=O)c2ccc(O)cc2)cc1	4.75	T/C-CQ [1]: 0.47; T/C untreated (Mus musculus [2]): 0.94; T/C 41 (Mus musculus [3]): 0.99
COc1ccc(C(=O)/C=C/c2ccc(Cl)c(Cl)c2)c(OC)c1	3.53	
O=C(/C=C/c1ccnc2ccccc12)c1ccc(O)cc1	4.29	
O=C(/C=C/c1ccnc2ccccc12)c1ccc(O)cc1O	4.03	
COc1ccc(C(=O)/C=C/c2ccc(Cl)cc2)c(OC)c1OC	4.84	
COc1ccc(C(=O)/C=C/c2ccc(Cl)cc2Cl)c(OC)c1	4.73	
O=C(/C=C/c1cnc2ccccc2c1)c1ccc(O)cc1O	4.79	T/C-CQ [1]: 0.77; T/C untreated (Mus musculus [2]): 1.08; T/C 41 (Mus musculus [3]): 1.11
COc1ccc(/C=C/C(=O)c2ccc(O)cc2O)c(OC)c1	4.25	
COc1ccc(C(=O)/C=C/c2cnc3ccccc3c2)c(OC)c1	5.66	T/C-CQ [1]: 0.65; T/C untreated (Mus musculus [2]): 1.29; T/C 41 (Mus musculus [3]): 1.29
O=C(/C=C/c1ccc(Cl)cc1Cl)c1ccc(O)cc1O	4.16	T/C-CQ [1]: 0.94; T/C untreated (Mus musculus [2]): 1.32; T/C 41 (Mus musculus [3]): 1.36
CCCCOc1ccc(C(=O)/C=C/c2ccc(OC)cc2OC)cc1	3.97	T/C-CQ [1]: 0.57; T/C untreated (Mus musculus [2]): 1.08
COc1ccc(C(=O)/C=C/c2ccnc3ccccc23)c(OC)c1	4.57	
O=C(/C=C/c1ccccn1)c1ccc(O)cc1O	4.71	T/C-CQ [1]: 0.81; T/C untreated (Mus musculus [2]): 1.47; T/C 41 (Mus musculus [3]): 0.93
COc1ccc(C(=O)/C=C/c2ccc(C)cc2)c(OC)c1OC	4.59	
COc1ccc(C(=O)/C=C/c2ccccc2Cl)c(OC)c1OC	4.38	
COc1ccc(C(=O)/C=C/c2ccc(F)cc2)c(OC)c1OC	5.02	T/C-CQ [1]: 0.69; T/C untreated (Mus musculus [2]): 1.37; T/C 41 (Mus musculus [3]): 1.37
COc1ccc(C(=O)/C=C/c2ccc(-c3ccccc3)cc2)c(OC)c1OC	4.58	
O=C(/C=C/c1ccc(C(F)(F)F)cc1)c1ccc(O)cc1O	4.58	
COc1ccc(C(=O)/C=C/c2ccc(C(F)(F)F)cc2)c(OC)c1OC	5.52	T/C-CQ [1]: 0.74; T/C untreated (Mus musculus [2]): 1.46; T/C 41 (Mus musculus [3]): 1.46
O=C(/C=C/c1ccc(Cl)cc1)c1ccc(O)cc1O	4.91	T/C-CQ [1]: 0.71; T/C untreated (Mus musculus [2]): 1.41; T/C 41 (Mus musculus [3]): 1.48
CCc1ccc(/C=C/C(=O)c2ccc(OC)c(OC)c2OC)cc1	4.78	

Compound	pIC50 (Plasmodium falciparum; Plasmodium falciparum, 48 h)	other results
COc1ccc(C(=O)/C=C/c2ccnc3ccccc23)c(OC)c1OC	4.22	
COc1ccc(C(=O)/C=C/c2cccc3ccccc23)c(OC)c1	3.49	
COc1ccc(/C=C/C(=O)c2ccc(OC)cc2OC)c(OC)c1	5.68	T/C-CQ [1]: 0.5; T/C untreated (Mus musculus [2]): 0.98; T/C 41 (Mus musculus [3]): 0.98
O=C(/C=C/c1ccccn1)c1ccc(O)cc1	4.79	T/C-CQ [1]: 0.49; T/C untreated (Mus musculus [2]): 0.99; T/C 41 (Mus musculus [3]): 1.03
O=C(/C=C/c1ccncc1)c1ccc(O)cc1O	3.92	
O=C(/C=C/c1ccc2ccccc2c1)c1ccc(O)cc1O	4.70	T/C-CQ [1]: 1.05; T/C untreated (Mus musculus [2]): 1.91; T/C 41 (Mus musculus [3]): 1.2
COc1ccc(C(=O)/C=C/c2ccc([N+](=O)[O-])cc2)c(OC)c1OC	4.65	
O=C(/C=C/c1ccc(Cl)cc1Cl)c1ccc(O)cc1	4.61	
COc1ccc(C(=O)/C=C/c2ccc(C(F)(F)F)cc2)c(OC)c1	5.23	T/C-CQ [1]: 0.84; T/C untreated (Mus musculus [2]): 1.67; T/C 41 (Mus musculus [3]): 1.67
COc1ccc(C(=O)/C=C/c2ccccc2)c(OC)c1OC	4.80	
CCOc1ccc(C(=O)/C=C/c2ccccc2)cc1	4.37	
COc1ccc(C(=O)/C=C/c2cccc(Cl)c2)c(OC)c1OC	4.61	
COc1ccc(C(=O)/C=C/c2ccc(F)cc2)cc1	4.84	T/C-CQ [1]: 1.22; T/C untreated (Mus musculus [2]): 2.2; T/C 41 (Mus musculus [3]): 1.83
COc1ccc(C(=O)/C=C/c2ccc(O)cc2)cc1	5.15	T/C-CQ [1]: 0.7; T/C untreated (Mus musculus [2]): 1.41; T/C 41 (Mus musculus [3]): 1.47
COc1ccc(C(=O)/C=C/c2cnc3ccccc3c2)c(OC)c1OC	5.70	T/C-CQ [1]: 0.96; T/C untreated (Mus musculus [2]): 1.91; T/C 41 (Mus musculus [3]): 1.91
COc1ccc(C(=O)/C=C/c2ccc(F)cc2Cl)c(OC)c1	3.22	
O=C(/C=C/c1cccc2ccccc12)c1ccc(O)cc1O	4.61	
COc1ccc(C(=O)/C=C/c2ccc(OC)cc2OC)cc1	5.19	T/C-CQ [1]: 0.46; T/C untreated (Mus musculus [2]): 0.92; T/C 41 (Mus musculus [3]): 0.97
COc1ccc(C(=O)/C=C/c2ccc(N(C)C)cc2)c(OC)c1OC	4.74	
COc1ccc(C(=O)/C=C/c2ccccc2)c(OC)c1	4.26	
O=C(/C=C/c1ccc(Cl)c(Cl)c1)c1ccc(O)cc1	4.74	T/C-CQ [1]: 0.71; T/C untreated (Mus musculus [2]): 1.28; T/C 41 (Mus musculus [3]): 0.81
COc1ccc(C(=O)/C=C/c2ccc(N(C)C)cc2)c(OC)c1 (stereo in doubt; 103)		pIC50 (Plasmodium falciparum): 4.26
COc1ccc(C(=O)/C=C/c2ccc([N+](=O)[O-])cc2)c(OC)c1 (stereo in doubt; 109)		pIC50 (Plasmodium falciparum): 3.38
COc1ccc(C(=O)/C=C/c2ccc([N+](=O)[O-])cc2)c(OC)c1 (stereo in doubt; 115)		pIC50 (Plasmodium falciparum): 4.00
O=C(/C=C/c1ccccc1)c1ccc(O)cc1 [4'-HYDROXYCHALCONE]	4.53	
CCN(CC)CCCC(C)Nc1ccnc2cc(Cl)ccc12 (configuration not stated) [CHLOROQUINE]		T/C untreated (Mus musculus [2]): 1.81; T/C 41 (Mus musculus [3]): 1.71

The next lines start with results.

pIC50 (Plasmodium falciparum; Plasmodium falciparum, 48 h)	Compound	other results
4.55	CCOc1ccc(C(=O)/C=C/c2ccc(F)cc2F)cc1	
4.59	Cc1cccc(/C=C/C(=O)c2ccc(O)cc2)c1	
4.80	COc1ccc(C(=O)/C=C/c2ccc(Cl)cc2Cl)cc1	
4.56	O=C(/C=C/c1ccc2ccccc2c1)c1ccc(O)cc1	
4.42	CCOc1ccc(C(=O)/C=C/c2ccc(C)cc2)cc1	
4.02	CCOc1ccc(C(=O)/C=C/c2ccc(Cl)cc2Cl)cc1	
4.57	COc1ccc(C(=O)/C=C/c2ccc(F)cc2F)cc1	
3.47	COc1ccc(C(=O)/C=C/c2ccc(Cl)cc2)c(OC)c1	
4.41	CCOc1ccc(C(=O)/C=C/c2ccc([N+](=O)[O-])cc2)cc1	
4.40	O=C(/C=C/c1cccc2ccccc12)c1ccc(O)cc1	
3.27	COc1ccc(C(=O)/C=C/c2ccc(Br)cc2)c(OC)c1	
4.39	O=C(/C=C/c1cnc2ccccc2c1)c1ccc(O)cc1	
4.03	COc1ccc(C(=O)/C=C/c2ccc(C)cc2)c(OC)c1	
3.27	CCOc1ccc(C(=O)/C=C/c2ccc(C#N)cc2)cc1	
4.37	COc1ccc(C(=O)/C=C/c2ccnc3ccccc23)cc1	
4.48	CCOc1ccc(C(=O)/C=C/c2ccc(OC)cc2)cc1	
4.60	CCOc1ccc(C(=O)/C=C/c2cnc3ccccc3c2)cc1	
4.52	CCOc1ccc(C(=O)/C=C/c2ccc(N(C)C)cc2)cc1	

pIC50 (Plasmodium falciparum; Plasmodium falciparum, 48 h)	Compound	other results
4.15	COc1ccc(C(=O)/C=C/c2ccc(C)cc2)cc1	
3.49	COc1ccc(C(=O)/C=C/c2ccc(F)cc2)c(OC)c1	
4.69	O=C(/C=C/c1ccc([N+](=O)[O-])cc1)c1ccc(O)cc1	
4.49	COc1ccc(/C=C/C(=O)c2ccc(O)cc2)cc1	
4.21	O=C(/C=C/c1ccccc1Cl)c1ccc(O)cc1	
4.00	CCOc1ccc(C(=O)/C=C/c2ccnc3ccccc23)cc1	
4.62	CCOc1ccc(C(=O)/C=C/c2ccc(C(F)(F)F)cc2)cc1	
4.68	CCCCc1ccc(/C=C/C(=O)c2ccc(O)cc2)cc1	
4.62	CCOc1ccc(C(=O)/C=C/c2ccc(F)cc2)cc1	
4.52	CCOc1ccc(C(=O)/C=C/c2ccc(OC)cc2OC)cc1	
4.72	COc1ccc(C(=O)/C=C/c2ccc(C(F)(F)F)cc2)cc1	
4.42	O=C(/C=C/c1ccc(Cl)cc1)c1ccc(O)cc1	
4.48	O=C(/C=C/c1cccc(Cl)c1)c1ccc(O)cc1	
4.60	Cc1ccc(/C=C/C(=O)c2ccc(O)cc2)cc1	
4.52	O=C(/C=C/c1ccc(C(F)(F)F)cc1)c1ccc(O)cc1	
4.66	O=C(/C=C/c1ccc(F)cc1)c1ccc(O)cc1	
4.66	COc1ccc(/C=C/C(=O)c2ccc(OC)cc2)cc1 [4,4'-DIMETHOXYCHALCONE]	
3.89	COc1ccc(/C=C/C(=O)c2ccc(OC)cc2OC)cc1 [METOCHALCONE]	
